Experimental data: ChEMBL document CHEMBL4477216, “Discovery and Optimization of Small Molecule Splicing Modifiers of Survival Motor Neuron 2 as a Treatment for Spinal Muscular Atrophy” (J Med Chem, 2016)

Key:
[1] = species: Homo sapiens; assay: Inhibition of mRNA splicing of human SMN2 exon 7 transfected in HEK293H cells assessed as compound concentration required to increase full-length SMN2 mRNA level by 1.5 times after 24 hrs by RT-qPCR analysis relative to GAPDH; format: cell-based
Summary of the method: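 HEK293H cells stably carrying the SMN2 minigene (exon 6 to 5' exon 8 fused to firefly luciferase) were plated and held for 6 h, then treated 24 h in duplicate at varying concentrations (0.5% DMSO). Full-length minigene mRNA and GAPDH were quantified by TaqMan RT-qPCR using actual PCR efficiencies. Results were normalized to GAPDH and DMSO and expressed as fold change versus DMSO.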

[2] = system: Mus musculus; assay: In vivo inhibition of mRNA splicing of human SMN2 exon 7 in FVB.Cg-Tg(SMN2 delta 7 exon)4299Ahmb Tg(SMN2)89Ahmb Smn1tm1Msd/J mouse assessed as median survival time at 1 mg/kg/day, ip administered on postnatal day 3 to day 23 (reference value: 14 days); format: functional
[3] = system: Mus musculus; assay: In vivo inhibition of mRNA splicing of human SMN2 exon 7 in FVB.Cg-Tg(SMN2 delta 7 exon)4299Ahmb Tg(SMN2)89Ahmb Smn1tm1Msd/J mouse assessed as median survival time at 3 mg/kg/day, ip administered on postnatal day 3 to day 23 (reference value: 14 days); format: functional
[4] = system: Mus musculus; assay: In vivo inhibition of mRNA splicing of human SMN2 exon 7 in FVB.Cg-Tg(SMN2 delta 7 exon)4299Ahmb Tg(SMN2)89Ahmb Smn1tm1Msd/J mouse assessed as median survival time at 6 mg/kg/day, po bid administered on postnatal day 24 (reference value: 14 days); format: functional
[5] = system: Mus musculus; assay: In vivo inhibition of mRNA splicing of human SMN2 exon 7 in FVB.Cg-Tg(SMN2 delta 7 exon)4299Ahmb Tg(SMN2)89Ahmb Smn1tm1Msd/J mouse assessed as median survival time at 20 mg/kg/day, po bid administered on postnatal day 24 (reference value: 14 days); format: functional
[6] = system: Mus musculus; assay: In vivo inhibition of mRNA splicing of human SMN2 exon 7 in FVB.Cg-Tg(SMN2 delta 7 exon)4299Ahmb Tg(SMN2)89Ahmb Smn1tm1Msd/J mouse assessed as increase in SMN protein level in brain at 1 mg/kg, ip qd administered on postnatal day 3 to day 9 by HTRF assay relative to control; format: functional; parameters: scale not given: the % may be the effect or the level left
Summary of the method: (§1)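 Homozygous Δ7 SMA mice were dosed IP once daily from PND3 to PND9 with compound or vehicle (100% DMSO solution, 2.5 mL/kg). Brain, spinal cord and quadriceps were homogenized in RIPA buffer with protease inhibitors. SMN was read by HTRF (anti-SMN d2 and Kryptate antibodies, overnight rt, 665/620 nm) and normalized to BCA total protein. Values are % change versus vehicle ±SD; 5-11 mice per group.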

[7] = system: Mus musculus; assay: In vivo inhibition of mRNA splicing of human SMN2 exon 7 in FVB.Cg-Tg(SMN2 delta 7 exon)4299Ahmb Tg(SMN2)89Ahmb Smn1tm1Msd/J mouse assessed as increase in SMN protein level in brain at 3 mg/kg, ip qd administered on postnatal day 3 to day 9 by HTRF assay relative to control; format: functional; parameters: scale not given: the % may be the effect or the level left; summary of the method: as §1
[8] = system: Mus musculus; assay: In vivo inhibition of mRNA splicing of human SMN2 exon 7 in FVB.Cg-Tg(SMN2 delta 7 exon)4299Ahmb Tg(SMN2)89Ahmb Smn1tm1Msd/J mouse assessed as increase in SMN protein level in spinal cord at 1 mg/kg, ip qd administered on postnatal day 3 to day 9 by HTRF assay relative to control; format: functional; parameters: scale not given: the % may be the effect or the level left; summary of the method: as §1
[9] = system: Mus musculus; assay: In vivo inhibition of mRNA splicing of human SMN2 exon 7 in FVB.Cg-Tg(SMN2 delta 7 exon)4299Ahmb Tg(SMN2)89Ahmb Smn1tm1Msd/J mouse assessed as increase in SMN protein level in spinal cord at 3 mg/kg, ip qd administered on postnatal day 3 to day 9 by HTRF assay relative to control; format: functional; parameters: scale not given: the % may be the effect or the level left; summary of the method: as §1
[10] = system: Mus musculus; assay: In vivo inhibition of mRNA splicing of human SMN2 exon 7 in FVB.Cg-Tg(SMN2 delta 7 exon)4299Ahmb Tg(SMN2)89Ahmb Smn1tm1Msd/J mouse assessed as increase in SMN protein level in quadriceps at 1 mg/kg, ip qd administered on postnatal day 3 to day 9 by HTRF assay relative to control; format: functional; parameters: scale not given: the % may be the effect or the level left; summary of the method: as §1
[11] = system: Mus musculus; assay: In vivo inhibition of mRNA splicing of human SMN2 exon 7 in FVB.Cg-Tg(SMN2 delta 7 exon)4299Ahmb Tg(SMN2)89Ahmb Smn1tm1Msd/J mouse assessed as increase in SMN protein level in quadriceps at 3 mg/kg, ip qd administered on postnatal day 3 to day 9 by HTRF assay relative to control; format: functional; parameters: scale not given: the % may be the effect or the level left; summary of the method: as §1
[12] = system: Mus musculus; assay: In vivo inhibition of mRNA splicing of human SMN2 exon 7 in FVB.Cg-Tg(SMN2 delta 7 exon)4299Ahmb Tg(SMN2)89Ahmb Smn1tm1Msd/J mouse assessed as increase in SMN protein level in brain at 0.03 mg/kg, ip qd administered on postnatal day 3 to day 9 by HTRF assay relative to control; format: functional; parameters: scale not given: the % may be the effect or the level left; summary of the method: as §1
[13] = system: Mus musculus; assay: In vivo inhibition of mRNA splicing of human SMN2 exon 7 in FVB.Cg-Tg(SMN2 delta 7 exon)4299Ahmb Tg(SMN2)89Ahmb Smn1tm1Msd/J mouse assessed as increase in SMN protein level in spinal cord at 0.03 mg/kg, ip qd administered on postnatal day 3 to day 9 by HTRF assay relative to control; format: functional; parameters: scale not given: the % may be the effect or the level left; summary of the method: as §1
[14] = system: Mus musculus; assay: In vivo inhibition of mRNA splicing of human SMN2 exon 7 in FVB.Cg-Tg(SMN2 delta 7 exon)4299Ahmb Tg(SMN2)89Ahmb Smn1tm1Msd/J mouse assessed as increase in SMN protein level in quadriceps at 0.03 mg/kg, ip qd administered on postnatal day 3 to day 9 by HTRF assay relative to control; format: functional; parameters: scale not given: the % may be the effect or the level left; summary of the method: as §1
[15] = system: Mus musculus; assay: In vivo inhibition of mRNA splicing of human SMN2 exon 7 in FVB.Cg-Tg(SMN2 delta 7 exon)4299Ahmb Tg(SMN2)89Ahmb Smn1tm1Msd/J mouse assessed as median survival time at 0.1 mg/kg/day, ip administered on postnatal day 3 to day 23 (reference value: 14 days); format: functional
[16] = system: Mus musculus; assay: In vivo inhibition of mRNA splicing of human SMN2 exon 7 in FVB.Cg-Tg(SMN2 delta 7 exon)4299Ahmb Tg(SMN2)89Ahmb Smn1tm1Msd/J mouse assessed as median survival time at 0.6 mg/kg/day, po bid administered on postnatal day 24 (reference value: 14 days); format: functional
[17] = system: Mus musculus; assay: In vivo inhibition of mRNA splicing of human SMN2 exon 7 in FVB.Cg-Tg(SMN2 delta 7 exon)4299Ahmb Tg(SMN2)89Ahmb Smn1tm1Msd/J mouse assessed as median survival time at 2 mg/kg/day, po bid administered on postnatal day 24 (reference value: 14 days); format: functional

Row | Structure (SMILES) | EC1.5 [1] [nM] | MST [2] [days] | MST [3] [days] | MST [4] [days] | MST [5] [days] | Activity [6] [%] | Activity [7] [%] | Activity [8] [%] | Activity [9] [%] | Activity [10] [%] | Activity [11] [%] | Activity [12] [%] | Activity [13] [%] | Activity [14] [%] | MST [15] [days] | MST [16] [days] | MST [17] [days]
1 | Cc1cn2nc(-c3cc(=O)n4cc(N5CCN(C)CC5)ccc4n3)cc2c(C)n1 | 35 | 45 | >190 | 45 | >190 | 149 | 230 | 123 | 189 | 129 | 218 | – | – | – | – | – | –
2 | CCN1CCN(c2ccc3cc(-c4cn5cc(C)nc(C)c5n4)c(=O)oc3c2)C[C@@H]1C | – | >150 | – | >150 | – | – | – | – | – | – | – | -10 | 7 | -3 | 34 | 34 | >55
3 | Cc1cn2cc(-c3cc4ccc(N5CCN(C)CC5)cc4c(=O)o3)nc2c(C)n1 | – | – | – | – | – | 345 | 395 | 203 | 284 | 343 | 517 | – | – | – | >100 | >100 | >100
